How the values were obtained:
[1] = test system: Mycobacterium tuberculosis H37Rv; assay: Microplate alamar blue assay; type: cell-based; settings: MABA, 7 days, unit as printed mg mL^−1
A549 cell line = assay: MTT-based cytotoxicity on lung cancer cell line; parameters: species or system human
Method in brief: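 A549 lung cancer cells were exposed to test compounds for 24 h, with cisplatin as the reference. Viability was measured by MTT: viable cells reduce the dye to formazan crystals, which are dissolved in solvent and read at 570 nm. IC50 is the half-maximal inhibitory concentration.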

InhA enzyme = InhA enzyme (Mycobacterium tuberculosis, UniProt P9WGR1); assay: InhA enzyme inhibition assay; type: biochemical, M. tuberculosis; settings: for inhibition at 50 µM: read-out: % inhibition InhA at 50 μM of inhibitor
[2] = test system: mouse macrophage cell line (RAW 264.7); settings: RAW 264.7, 48 h, MTT

InhA enzyme, sequence (P9WGR1 whole entry, looked up): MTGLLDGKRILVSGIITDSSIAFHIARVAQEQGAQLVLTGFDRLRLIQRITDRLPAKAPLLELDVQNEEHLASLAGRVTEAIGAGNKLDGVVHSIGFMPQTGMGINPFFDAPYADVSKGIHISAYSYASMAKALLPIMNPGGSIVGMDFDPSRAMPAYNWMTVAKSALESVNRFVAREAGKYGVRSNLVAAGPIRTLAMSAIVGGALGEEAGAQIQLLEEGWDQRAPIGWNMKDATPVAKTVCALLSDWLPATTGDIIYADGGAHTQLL

Compound	inhibition at 50 µM (InhA enzyme) [%]	% Toxicity at 25 μg mL^−1 [2] [%]	IC50 (A549 cell line; Homo sapiens, A549) [µM]	further results
1-(4-(1H-Pyrrol-1-yl)phenyl)-6-(4-(dimethyl amino)phenyl)hexa-2,5-dien-1-one [Compound 3v]	–	–	–	MIC values [1]: 25 mg/mL
1-(4-(1H-Pyrrol-1-yl)phenyl)-6-phenylhexa-2,5-dien-1-one [Compound 3r]	–	–	–	MIC values [1]: >25 mg/mL
4-(4-(1H-Pyrrol-1-yl)phenyl)-6-(furan-3-yl)pyrimidin-2-amine [Compound 4b]	–	–	–	MIC values [1]: 25 mg/mL
N.N.[Cl][Pt][Cl] [Cisplatin, reference compound]	–	–	–	IC50 (A549 cell line; A549, MTT): 9.9 µM
CC(C)c1ccc(C=CC(=O)c2ccc(-n3cccc3)cc2)cc1 [Compound 3k, 1-(4-(1H-Pyrrol-1-yl)phenyl)-3-(4-isopropylphenyl)prop-2-en-1-one]	36	30.1	–	–
O=C(C=Cc1cccs1)c1ccc(-n2cccc2)cc1 [Compound 3l, 1-(4-(1H-Pyrrol-1-yl)phenyl)-3-(thiophen-2-yl)prop-2-en-1-one]	36	26.6	–	–
COc1ccc(-c2cc(-c3ccc(-n4cccc4)cc3)nc(N)n2)c(OC)c1 [Compound 4c, 4-(4-(1H-Pyrrol-1-yl)phenyl)-6-(2,4-dimethoxyphenyl)pyrimidin-2-amine]	16	25.80	55.1	–
COc1ccc(-c2cc(-c3ccc(-n4cccc4)cc3)nc(N)n2)cc1 [Compound 4g, 4-(4-(1H-Pyrrol-1-yl)phenyl)-6-(4-methoxyphenyl)pyrimidin-2-amine]	36	19.09	49.4	–
Nc1nc(-c2ccc(-n3cccc3)cc2)cc(-c2ccc(Cl)cc2Cl)n1 [Compound 4h, 4-(4-(1H-Pyrrol-1-yl)phenyl)-6-(2,4-dichlorophenyl)pyrimidin-2-amine]	< 5	26.80	105	–
CC(C)c1ccc(-c2cc(-c3ccc(-n4cccc4)cc3)nc(N)n2)cc1 [Compound 4k, 4-(4-(1H-Pyrrol-1-yl)phenyl)-6-(4-isopropylphenyl)pyrimidin-2-amine]	10	28.90	123	–
COc1cccc(-c2cc(-c3ccc(-n4cccc4)cc3)nc(N)n2)c1O [Compound 4u, 2-(6-(4-(1H-Pyrrol-1-yl)phenyl)-2-aminopyrimidin-4-yl)-6-methoxyphenol]	< 5	19.10	–	% inhibition InhA at 50 μM of inhibitor (InhA enzyme; 50 μM inhibitor): no inhibition
